The source of these data is ChEMBL document CHEMBL3616436, “Synthesis, cytotoxicity and antimicrobial activity of thiourea derivatives incorporating 3-(trifluoromethyl)phenyl moiety” (Eur J Med Chem, 2015).

Series [1] can be described thus: Cytotoxicity against human MT4 cells. The class given is cell-based.
Series [2] concerns Vesicular stomatitis virus. Briefly: Antiviral activity against Vesicular stomatitis virus ATCC VR 1540 infected in African green monkey Vero 76 cells assessed as reduction of virus-plaque formation after 2 days by crystal violet staining. The class given is functional, organism-based. The note with it: ATCC VR 1540, Vero, 48 h.
Series [3] deals with Human immunodeficiency virus 1. The series can be described thus: Antiviral activity against HIV1 3B infected in human MT4 cells assessed as protection against virus-induced cytopathogenicity by MTT assay. The format is functional, organism-based. The note with it: Human immunodeficiency virus 1, 3B. Background: Protection from cytopathic effect is a common read-out in antiviral testing.

The nature of series [4]: Cytotoxicity against bovine MDBK cells assessed as cell viability after 48 to 96 hrs by MTT assay. The format is cell-based, Bos taurus. The note with it: cattle. A general note: Tetrazolium dyes change colour on reduction, which living cells bring about.
The nature of series [5]: Antiviral activity against Bovine viral diarrhea virus 1-NADL ATCC VR-534 infected in MDBK cells assessed as protection against virus-induced cytopathogenicity after 3 to 4 days by MTT assay. The class given is functional, cell-based. The following applies: Bovine viral diarrhea virus isolates and strains, ATCC VR-534, MDBK. The procedure, abridged: (§1)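 Cells seeded in 96-well plates (BHK 5x10^4, MDBK 3x10^4 cells/well), grown overnight to confluence, infected at m.o.i. 0.01 (BHK for Reo-1, MDBK for BVDV); serial compound dilutions in maintenance medium with 0.5% inactivated FBS added after 1 h; viability by MTT after 3–4 days at 37°C; EC50 for 50% protection by linear regression.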

Series [6] in a line: Cytotoxicity against BHK cells assessed as cell viability after 48 to 96 hrs by MTT assay. The format is cell-based, Mesocricetus auratus. The note with it: hamster.
Another series concerns Yellow fever virus. Briefly: Antiviral activity against Yellow fever virus 17D infected in BHK cells assessed as protection against virus-induced cytopathogenicity after 3 to 4 days by MTT assay. The format is functional, cell-based.
In series [7] the test system is Mammalian orthoreovirus 1. The series can be described thus: Antiviral activity against Reovirus type-1 ATCC VR-214 infected in BHK cells assessed as protection against virus-induced cytopathogenicity after 3 to 4 days by MTT assay. The format is functional, cell-based. The note with it: Mammalian orthoreovirus 1, ATCC VR-214, BHK. The procedure, abridged: as §1

A short description of series [8]: Cytotoxicity against African green monkey Vero 76 cells assessed as cell viability after 48 to 96 hrs by crystal violet staining. The format is cell-based. The following applies: chlorocebus sabaeus.
The test system of another series is Coxsackievirus B5. The series can be described thus: Antiviral activity against Human coxsackievirus B5 ATCC VR-29 infected in African green monkey Vero 76 cells assessed as reduction of virus-plaque formation after 3 days by crystal violet staining. The following applies: Enterovirus B, ATCC VR-29, Vero, 72 h. The class given is functional, organism-based. The procedure, abridged:
(§2)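 Plaque reduction: Vero-76 at 2x10^5 cells/well grown to confluent monolayers, infected 2 h at 50–100 PFU/well; after removing unadsorbed virus, overlay of D-MEM, 1% inactivated FBS, 0.75% methylcellulose with or without serial compound dilutions; 3 days at 37°C, fixed and stained with crystal violet in 50% ethanol, plaques counted; EC50 by linear regression.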

The test system of a further series is Poliovirus 1. Briefly: Antiviral activity against Poliovirus type 1 ATCC VR-1562 infected in African green monkey Vero 76 cells assessed as reduction of virus-plaque formation after 2 days by crystal violet staining. The note with it: Enterovirus C, ATCC VR-1562, Vero, 48 h. The format is functional, organism-based.
A further series deals with Vaccinia virus. Briefly: Antiviral activity against Human Vaccinia virus ATCC VR-1549 infected in African green monkey Vero 76 cells assessed as reduction of virus-plaque formation after 3 days by crystal violet staining. The format is functional, organism-based. The note with it: Orthopoxvirus vaccinia, ATCC VR-1549, Vero, 72 h.
The test system of another series is Human alphaherpesvirus 1. Briefly: Antiviral activity against Human herpesvirus 1 KOS ATCC VR-1493 infected in African green monkey Vero 76 cells assessed as reduction of virus-plaque formation after 3 days by crystal violet staining. The class given is functional, organism-based. The following applies: Human alphaherpesvirus 1, KOS ATCC VR1493, Vero, 72 h. The procedure, abridged:
as §2

Series [9] has as its system Escherichia coli. Briefly: Antimicrobial activity against Escherichia coli ATCC 10538 after 18 hrs by twofold serial microdilution method. The class given is functional, organism-based. (Dilution methods test growth across graded concentrations, often in twofold steps.)
The test system of series [10] is Escherichia coli. The series can be described thus: Antimicrobial activity against Escherichia coli ATCC 25922 after 18 hrs by twofold serial microdilution method. The format is functional, organism-based.
Series [11] concerns Escherichia coli. The series can be described thus: Antimicrobial activity against Escherichia coli NCTC 8196 after 18 hrs by twofold serial microdilution method. The format is functional, organism-based.
The subject of series [12] is Pseudomonas aeruginosa. Briefly: Antimicrobial activity against Pseudomonas aeruginosa ATCC 15442 after 18 hrs by twofold serial microdilution method. The class given is functional, organism-based.
Series [13] deals with Pseudomonas aeruginosa. Briefly: Antimicrobial activity against Pseudomonas aeruginosa NCTC 6749 after 18 hrs by twofold serial microdilution method. The class given is functional, organism-based.
For series [14], the system named is Pseudomonas aeruginosa. The series can be described thus: Antimicrobial activity against Pseudomonas aeruginosa ATCC 27863 after 18 hrs by twofold serial microdilution method. The class given is functional, organism-based.
Series [15] relates to Bordetella bronchiseptica. Briefly: Antimicrobial activity against Bordetella bronchiseptica ATCC 4617 after 18 hrs by twofold serial microdilution method. The format is functional, organism-based.
For series [16], the system named is Candida albicans. Briefly: Antimicrobial activity against Candida albicans ATCC 10231 after 24 hrs by twofold serial microdilution method. The format is functional, organism-based.
For series [17], the system named is Candida albicans. The series can be described thus: Antimicrobial activity against Candida albicans ATCC 90028 after 24 hrs by twofold serial microdilution method. The class given is functional, organism-based.
A further series relates to Candida parapsilosis. Briefly: Antimicrobial activity against Candida parapsilosis ATCC 22019 after 24 hrs by twofold serial microdilution method. The class given is functional, organism-based.
Series [18] deals with Mycobacterium tuberculosis. Briefly: Antimycobacterial activity against Mycobacterium tuberculosis H37Rv ATCC 25618. The class given is functional. In a few lines: (§3)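 Classical test-tube successive-dilution method in Youmans' modification of Proskauer and Beck liquid medium with 10% bovine serum. Inoculum came from 14-day cultures. DMSO stock was 10 mg/mL, diluted geometrically in medium. Tubes were incubated at 37 °C. Concentrations tested were 3.1, 6.2, 12.5, 25, 50 and 100 µg/ml. MIC is the minimum concentration inhibiting growth relative to compound-free tubes.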

In series [19] the test system is Mycobacterium tuberculosis. Briefly: Antimycobacterial activity against drug-sensitive Mycobacterium tuberculosis Spec. 192. The format is functional. The procedure, abridged:
as §3

Activity calls are given as the source filed them. No cut-off for these calls is given here. A value given as a limit tells only on which side of the number the result lay.

Take `CCOC(=O)c1ccc(NC(=S)Nc2cccc(C(F)(F)F)c2)cc1`: the cytotoxic concentration (CC50) worked out at 23 µM in series [1], 64 µM in [4], 50 µM in [6] and 71 µM in series [8]. The EC50 was over 71 µM in series [2]; over 23 µM in series [3]; over 64 µM in series [5]; over 50 µM in the series on Yellow fever virus; over 50 µM in series [7]; over 71 µM in the series on Coxsackievirus B5. In addition, the EC50 with Poliovirus 1, with Vaccinia virus and in the series on Human alphaherpesvirus 1 was over 71 µM in each case. Further, the outcome in the series with Escherichia coli [9], with Escherichia coli [10], with Escherichia coli [11], with Pseudomonas aeruginosa [12], in the series on Pseudomonas aeruginosa [13] and with Pseudomonas aeruginosa [14] was inactive. Moreover, the result (in series [15]; in the series on Candida albicans [16]; in the series with Candida albicans [17]; in the series on Candida parapsilosis) was inactive. The MIC in [18] and in series [19] was over 100 µg/mL each time.

For the molecule `Cc1ccc(NC(=S)Nc2cccc(C(F)(F)F)c2)cc1Cl`, the CC50 in series [1] was found to be 20 µM; in [4] it was 10 µM; in [6], 10 µM; in series [8], 20 µM. Moreover, the EC50 in [2] was over 20 µM; in [3] it was over 20 µM; in series [5], over 10 µM; with Yellow fever virus it was over 10 µM; in series [7], over 10 µM; in the series with Coxsackievirus B5, over 20 µM. Besides, the EC50 with Poliovirus 1, with Vaccinia virus and in the series with Human alphaherpesvirus 1 was over 20 µM each time. Further, the result in the series on Escherichia coli [9], in the series on Escherichia coli [10], with Escherichia coli [11], in the series on Pseudomonas aeruginosa [12], with Pseudomonas aeruginosa [13] and in the series on Pseudomonas aeruginosa [14] was inactive. For the same molecule, the result (in [15]; in the series on Candida albicans [16]; in the series with Candida albicans [17]; in the series on Candida parapsilosis) was inactive. Further, the MIC in [18] and in series [19] was over 100 µg/mL each time.

As to `CCCC[C@H]1CC[C@H](c2ccc(NC(=S)Nc3cccc(C(F)(F)F)c3)cc2)CC1`, the 50% cytotoxic concentration (CC50) in [1] is 22 µM; in series [4], 10 µM; in series [6], 9.5 µM; in series [8], 17 µM. The EC50 in [2] is over 17 µM; in series [3], over 22 µM; in series [5] it was over 10 µM; in the series with Yellow fever virus, over 9.5 µM; in series [7] it was over 9.5 µM; in the series on Coxsackievirus B5, over 17 µM. Besides, the EC50 with Poliovirus 1, in the series on Vaccinia virus and with Human alphaherpesvirus 1 was over 17 µM each time. The outcome with Escherichia coli [9], with Escherichia coli [10], in the series on Escherichia coli [11], in the series on Pseudomonas aeruginosa [12], in the series on Pseudomonas aeruginosa [13] and in the series on Pseudomonas aeruginosa [14] was inactive. Moreover, the result (in [15]; in the series on Candida albicans [16]; with Candida albicans [17]; with Candida parapsilosis) was inactive.

On to `FC(F)(F)c1cccc(NC(S)=NCCN2CCOCC2)c1`, for which the half-maximal cytotoxic concentration (CC50) in series [1], in series [4], in series [6] and in [8] was over 100 µM in each case. For the same molecule, the concentration for a half-maximal effect (EC50) (in series [2]; in series [3]; in series [5]; in the series on Yellow fever virus; in [7]; in the series on Coxsackievirus B5) was over 100 µM each time. Besides, the half-maximal effective concentration (EC50) in the series on Poliovirus 1, in the series on Vaccinia virus and in the series with Human alphaherpesvirus 1 was over 100 µM in each case. Besides, the result in the series with Escherichia coli [9], in the series with Escherichia coli [10], in the series on Escherichia coli [11], in the series on Pseudomonas aeruginosa [12], with Pseudomonas aeruginosa [13] and with Pseudomonas aeruginosa [14] was inactive. The result (in series [15]; in the series with Candida albicans [16]; with Candida albicans [17]; in the series on Candida parapsilosis) was inactive.

On to `FC(F)(F)c1cccc(NC(=S)NC2CCCCC2)c1`, for which the half-maximal cytotoxic concentration (CC50) in series [1] came out at 45 µM; in [4], 48 µM; in series [6] it was 14 µM; in series [8] it was 60 µM. Moreover, the EC50 in [2] was over 60 µM; in series [3] it was over 45 µM; in series [5], over 48 µM; with Yellow fever virus, over 14 µM; in series [7], over 14 µM; in the series on Coxsackievirus B5, over 60 µM. The EC50 in the series with Poliovirus 1, in the series with Vaccinia virus and in the series on Human alphaherpesvirus 1 was over 60 µM each time. For the same molecule, the result in the series on Escherichia coli [9], in the series on Escherichia coli [10], in the series on Escherichia coli [11], in the series on Pseudomonas aeruginosa [12], in the series with Pseudomonas aeruginosa [13] and with Pseudomonas aeruginosa [14] was inactive. For the same molecule, the outcome (in series [15]; with Candida albicans [16]; with Candida albicans [17]; in the series on Candida parapsilosis) was inactive. The minimal inhibitory concentration (MIC) in series [18] and in [19] was over 100 µg/mL in each case.

Regarding `FC(F)(F)c1cccc(NC(=S)Nc2ccccc2Br)c1`, the CC50 in series [1] was 36 µM; in series [4] it was over 100 µM; in series [6], 59 µM; in series [8], 50 µM. For the same molecule, the concentration giving a half-maximal response (EC50) in series [2] was over 50 µM; in [3] it was over 36 µM; in series [5], over 100 µM; in the series with Yellow fever virus it was over 59 µM; in series [7], over 59 µM; in the series on Coxsackievirus B5, over 50 µM. For the same molecule, the EC50 in the series with Poliovirus 1, in the series with Vaccinia virus and in the series with Human alphaherpesvirus 1 was over 50 µM each time. For the same molecule, the outcome with Escherichia coli [9], in the series with Escherichia coli [10], in the series with Escherichia coli [11], with Pseudomonas aeruginosa [12], in the series on Pseudomonas aeruginosa [13] and with Pseudomonas aeruginosa [14] was inactive. Also, the result (in [15]; in the series with Candida albicans [16]; with Candida albicans [17]; in the series with Candida parapsilosis) was inactive.

As usually defined, the CC50 is the concentration that lowers cell viability or growth by half. As a reminder, the EC50 is the midpoint of the concentration-response curve. Broadly, the MIC is the lowest concentration found to suppress growth.
